Experimental data reported in ChEMBL document CHEMBL1122615, “Design and synthesis of naltrexone-derived affinity labels with nonequilibrium opioid agonist and antagonist activities. Evidence for the existence of different mu receptor subtypes in different tissues” (J Med Chem, 1984).
The source made the active and inactive calls. No cut-off for these calls is given here.

Assays:
Cavia porcellus [1] = organism: Cavia porcellus; assay: Compound was tested for persistent effect, percent inhibition of twitch that is not reversed by >=20 washings following 30 -min incubation at 200 nM; none; format: functional
Cavia porcellus [2] = organism: Cavia porcellus; assay: The agonist potency in the guinea pig ileal longitudinal muscle preparation (GPI) was determined relative to morphine as control; format: functional, Muscle tissue
[3] = biological target: Kappa-type opioid receptor (Homo sapiens) (UniProt P41145); assay: Irreversible antagonist activity at kappa receptor as ileal response to ethylketazocine after 30 min incubation at 20 nM; format: functional
Chain of Kappa-type opioid receptor (Homo sapiens) (P41145 whole entry): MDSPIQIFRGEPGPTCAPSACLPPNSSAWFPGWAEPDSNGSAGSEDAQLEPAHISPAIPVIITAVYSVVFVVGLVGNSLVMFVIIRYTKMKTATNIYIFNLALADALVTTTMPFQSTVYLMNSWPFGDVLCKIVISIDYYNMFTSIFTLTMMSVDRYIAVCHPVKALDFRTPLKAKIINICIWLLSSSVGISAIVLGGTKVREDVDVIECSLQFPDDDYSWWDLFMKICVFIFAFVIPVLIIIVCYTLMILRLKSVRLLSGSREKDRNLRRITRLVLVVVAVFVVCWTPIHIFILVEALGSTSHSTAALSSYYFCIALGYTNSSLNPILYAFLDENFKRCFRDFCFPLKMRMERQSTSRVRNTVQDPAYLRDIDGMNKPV

[4] = biological target: Kappa-type opioid receptor (Homo sapiens) (UniProt P41145); assay: Compound was tested for irreversible antagonist activity at kappa receptor by determining by ileal response to ethylketazocine after 30 min incubation at 200 nM; format: functional
[5] = biological target: Mu-type opioid receptor (Homo sapiens) (UniProt P35372); assay: Irreversible antagonist activity at mu receptor by determining by ileal response to morphine after 30 min incubation at 20 nM; format: functional
Chain of Mu-type opioid receptor (Homo sapiens) (P35372 whole entry): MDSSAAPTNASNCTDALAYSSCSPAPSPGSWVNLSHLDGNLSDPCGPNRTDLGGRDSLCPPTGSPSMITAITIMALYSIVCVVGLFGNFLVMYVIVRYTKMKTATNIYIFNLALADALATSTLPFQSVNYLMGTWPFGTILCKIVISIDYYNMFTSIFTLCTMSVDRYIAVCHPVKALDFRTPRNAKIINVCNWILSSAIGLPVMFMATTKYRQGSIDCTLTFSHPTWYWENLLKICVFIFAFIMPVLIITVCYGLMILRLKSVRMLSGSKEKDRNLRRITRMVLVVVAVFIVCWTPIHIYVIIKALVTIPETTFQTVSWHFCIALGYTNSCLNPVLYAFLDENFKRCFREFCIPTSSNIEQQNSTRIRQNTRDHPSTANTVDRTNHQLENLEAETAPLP

[6] = biological target: Mu-type opioid receptor (Homo sapiens) (UniProt P35372); assay: Compound was tested for irreversible antagonist activity at mu receptor by determining by ileal response to morphine after 30 min incubation at 200 nM; format: functional
[7] = biological target: Mu-type opioid receptor (Mus musculus) (UniProt P42866); assay: Irreversible antagonist activity at mouse vas deferens mu receptor against DADLE after 30 min at 200 nM; format: functional, tissue-based
Chain of Mu-type opioid receptor (Mus musculus) (P42866 whole entry): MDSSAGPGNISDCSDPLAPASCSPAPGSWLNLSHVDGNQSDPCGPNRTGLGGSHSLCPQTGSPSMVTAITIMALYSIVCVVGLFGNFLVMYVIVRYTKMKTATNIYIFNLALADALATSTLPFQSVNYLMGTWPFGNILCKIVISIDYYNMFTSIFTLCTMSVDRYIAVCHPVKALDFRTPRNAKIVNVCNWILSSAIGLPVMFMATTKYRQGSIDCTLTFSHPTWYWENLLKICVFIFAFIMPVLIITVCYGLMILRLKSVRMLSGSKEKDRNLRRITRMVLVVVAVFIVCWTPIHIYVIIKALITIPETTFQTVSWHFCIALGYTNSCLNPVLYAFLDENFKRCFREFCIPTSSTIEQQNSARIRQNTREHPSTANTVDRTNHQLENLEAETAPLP

Mus musculus [8] = organism: Mus musculus; assay: The agonist potency was assessed by measuring the inhibition of contraction at a single concentration (200 nM).; format: functional
[9] = biological target: Mu-type opioid receptor (Homo sapiens) (UniProt P35372); assay: Compound was tested for irreversible antagonist activity at mu receptor by determining by MVD response to morphine after 30 min incubation at 200 nM; format: functional
Cavia porcellus [10] = organism: Cavia porcellus; assay: Evaluated for the inhibition concentration in the guinea pig ileal longitudinal muscle preparation (GPI); format: functional, Muscle tissue; details: Cavia porcellus, Muscle tissue
Mus musculus [11] = organism: Mus musculus; assay: The agonist potency was assessed by measuring the inhibition of contraction at a single concentration (200 nM); format: functional
[12] = The relative rate (to beta FNA) in the reaction of Michael acceptors with cysteine at pH 7.4 at 25 degree Celsius in the presence of 13 fold excess cysteine was reported for half-life.; format: ADME
Method in brief: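 Reaction with a 13-fold excess of cysteine at pH 7.4, 25 °C under rapid stirring; aliquots quenched by acidification to pH 1 at timed intervals. Remaining compound quantified by reversed-phase HPLC (UV 254 nm, internal standard), four intervals in duplicate. Half-life taken from the slope of log amount remaining vs time; rate expressed relative to β-FNA.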

Cavia porcellus [13] = organism: Cavia porcellus; assay: Compound was tested for persistent effect, percent inhibition of twitch that is not reversed by >=20 washings following 30 -min incubation at 20 nM; format: functional
[14] = biological target: Mu-type opioid receptor (Homo sapiens) (UniProt P35372); assay: Compound was tested for irreversible antagonist activity at mu receptor by determining by MVD response to DADLE after 30 min incubation at 20 nM; format: functional
Mus musculus [15] = organism: Mus musculus; assay: Compound was tested for persistent effect, percent inhibition contraction that is not reversed significantly by >=20 washings following a 30 min incubation at 200 nM.; format: functional
Cavia porcellus [16] = organism: Cavia porcellus; assay: Compound was tested for persistent effect, percent inhibition of twitch that is not reversed by >=20 washings following 30 -min incubation at 200 nM; format: functional
[17] = biological target: Mu-type opioid receptor (Homo sapiens) (UniProt P35372); assay: Compound was tested for irreversible antagonist activity at mu receptor by determining by MVD response to DADLE after 30 min incubation at 30 nM; format: functional
[18] = Compound was tested for irreversible antagonist activity at kappa receptor by determining by ileal response to ethylketazocine after 30 min incubation at 1000 nM; format: functional
Mus musculus [19] = organism: Mus musculus; assay: The agonist potency was assessed by measuring the inhibition of contraction at a single concentration (30 nM).; format: functional
Cavia porcellus [20] = organism: Cavia porcellus; assay: Compound was tested for persistent effect, percent inhibition of twitch that is not reversed by >=20 washings following 30 -min incubation at 20 nM; none; format: functional

Structure (SMILES) | inhibition (Cavia porcellus [1]) | Potency (Cavia porcellus [2]) | Ratio [3] | Ratio [4] | Ratio [5] | Ratio [6] | Ratio [7] | Agonist potency (Mus musculus [8]) | Ratio [9] | IC50 (Cavia porcellus [10]) [nM] | Agonist potency (Mus musculus [11]) | Relative rate [12] | Inhibition (Cavia porcellus [13]) [%] | Ratio [14] | Inhibition (Mus musculus [15]) [%] | Inhibition (Cavia porcellus [16]) [%] | Ratio [17] | Ratio [18] | Agonist potency (Mus musculus [19]) | inhibition (Cavia porcellus [20])
O=C(CSSc1ccccc1[N+](=O)[O-])N[C@@H]1CCC2(O)C3Cc4ccc(O)c5c4C2(CCN3CC2CC2)C1O5 (stereo not given in full) | inactive | 1.1 | 0.5 | 1.3 | 1.3 | 2.5 | 0.98 | 70 | 1.8 | – | – | – | – | – | – | – | – | – | – | –
CCOc1ccc2c(c1)C1(C)CCN(CC3CC3)C(C2=O)C1C (stereo not given) [ETHYLKETAZOCINE] | – | – | – | – | – | – | – | – | – | 9.73 | – | – | – | – | – | – | – | – | – | –
C=C(Cl)C(=O)N[C@@H]1CCC2(O)C3Cc4ccc(O)c5c4C2(CCN3CC2CC2)C1O5 (stereo not given in full) | inactive | 1.1 | 0.93 | 0.88 | 13.4 | – | 1.6 | – | 6 | – | 44 | 0.4 | – | – | – | – | – | – | – | –
O=C(N[C@@H]1CC[C@@]2(O)[C@H]3Cc4ccc(O)c5c4[C@@]2(CCN3CC2CC2)[C@H]1O5)c1ccccc1 | – | 201 | 0.91 | – | 1.4 | – | 1 | – | 1.9 | – | 29 nM | – | 39 | 2.3 | 50 | – | – | – | – | –
O=C1C=CC(=O)N1[C@@H]1CCC2(O)C3Cc4ccc(O)c5c4C2(CCN3CC2CC2)C1O5 (stereo not given in full) | – | 2 | 0.94 | 1.4 | 1.3 | 1.3 | 0.81 | 52 | 1.1 | – | – | 450 | – | – | 35 | – | – | – | – | –
O=C(CBr)N[C@@H]1CCC2(O)C3Cc4ccc(O)c5c4C2(CCN3CC2CC2)C1O5 (stereo not given in full) | – | 58 | 0.73 | 0.78 | 3.3 | 1.7 | 1.5 | 31 | 1.4 | – | – | – | – | – | 20 | – | – | – | – | –
C=CCN1CCC23c4c5ccc(O)c4OC2[C@H](NC(=O)/C=C/C(=O)OC)CCC3(O)C1C5 (stereo not given in full) | – | 5.8 | 1 | – | 2.2 | 6.4 | 1.1 | – | 4 | – | – | – | – | – | – | 40 | 1.7 | 1.9 | 34 | –
CC(=O)/C=C/C(=O)N[C@@H]1CCC2(O)C3Cc4ccc(O)c5c4C2(CCN3CC2CC2)C1O5 (stereo not given in full) | – | 4.5 | 0.9 | – | 12.5 | – | 5 | 31 | 30 | – | – | 225 | – | – | – | – | – | – | – | inactive
